The text below walks through data of paper PMC3528315 (The FASEB Journal, 2013).

One assay has as its system DA rats. The note with it: cited from earlier work.
Assay [1] concerns circulating polyclonal anti-MBP Abs from DA rats. In kind it is binding. Particulars: SPR; DA rats immunized with MBP63–81.
The test system of another assay is IFNγ. Description: Immunostaining of spinal cord for IFNγ. In kind it is in vivo, DA rats. Particulars: immunohistochemistry. Put shortly:
(§1)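 EAE DA rats with symptoms got single daily subcutaneous injections of liposome formulations, reference drug or placebo for 6 d and were followed for 28 d. Spinal cords were fixed, dehydrated and paraffin-embedded, and sections were immunostained for IL-2, IFNγ or BDNF per the antibody makers' protocols. Scoring was blinded, against nonimmunized rats and untreated EAE rats.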

Assay [2] deals with autoAbs to full-length MBP. Description: Serum anti-MBP autoAbs. Particulars: ELISA, vs control/placebo group. In kind it is in vivo, DA rats. The procedure, abridged: (§2)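 Wells were coated overnight at 4°C with MBP or Trx-fused MBP peptides (10 μg/ml, 100 mM carbonate/bicarbonate, pH 9.0) and blocked with 2% BSA for 1 h at 37°C. Rat sera were diluted 100- to 50,000-fold in PBS-Tween/0.5% BSA, with 5 USP units/ml heparin for MBP, and incubated 1 h at 37°C. HRP anti-rat (1:4000, 1 h, 37°C) and TMB followed, with a phosphoric acid stop and OD₄₅₀ read-out.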
Background: In an ELISA, binding on a coated surface is turned into a signal by an enzyme label.

Assay [3] has as its system autoAbs to MBP epitope 81–103. The experiment in a line: Serum autoAbs. In kind it is in vivo, DA rats. The note with it: ELISA, vs control/placebo group. Put shortly:
as §2

Assay [4] deals with autoAbs to MBP epitope 146–170. The experiment in a line: Serum autoAbs. It counts as in vivo, DA rats. The note with it: ELISA, vs control/placebo group. The procedure, abridged: as §2
Assay [5] has as its system DA rats with EAE. The experiment in a line: EAE treatment with mSUV-encapsulated MBP peptides, disease scores. In kind it is in vivo, Dark Agouti (DA) rats. The note with it: for disease course / therapeutic effect in words: 6 daily s.c. injections from d 7 after EAE induction, mean disease score; for delta: ranking of overall difference in MDS from the placebo group: ascending series, placebo = empty mSUV.

The test system of another assay is IL-2. The experiment in a line: Immunostaining of spinal cord for IL-2. It counts as in vivo, DA rats. The note with it: immunohistochemistry. Put shortly: as §1
The test system of assay [6] is Spinal cords of DA rats with EAE. Description: Spinal cord histology, gliosis and demyelination. In kind it is in vivo, Dark Agouti (DA) rats. Put shortly:
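Symptomatic EAE DA rats were dosed subcutaneously once daily for 6 d and followed for 28 d. Paraffin-embedded spinal cord sections were stained with hematoxylin–eosin and luxol fast blue and scored blind on 0–3 scales. Gliosis grades were mild (5–10 cells/focus), moderate (10–50 cells/focus) and severe (>50 cells/focus), and demyelination ran from none (0) to severe (3).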

In a further assay the test system is BDNF. Description: Immunostaining of CNS / spinal cord for BDNF. It counts as in vivo, DA rats. The note with it: immunohistochemistry, vs placebo. Put shortly: as §1
The test system of assay [7] is regulatory Th2 cells; BDNF expression. Particulars: cited from earlier work.
Assay [8] has as its system DA rats with EAE. Description: EAE treatment with p1 as such or encapsulated in SUV / mSUV. In kind it is in vivo, Dark Agouti (DA) rats. Particulars: s.c.; mean disease score vs no treatment; p1 n=8, p1 SUV n=10, p1 mSUV n=9.

Entries after “also recorded” stand apart in the source; their conditions may differ. Like-named read-outs stand apart in the source and are kept apart here.

Take “GPBP62–84: fragment of the guinea pig myelin basic protein (HAARTTHYGSLPQKSQRSQDENP; UniProt P25188 62-84, looked up, fragment)”: in the assay with DA rats, the “capability to induce EAE in DA rats” value is given as “capable to induce EAE in DA rats”.
As for “GPBP68–88: fragment of the guinea pig myelin basic protein (HYGSLPQKSQRSQDENPVVHF; UniProt P25188 68-88, looked up, fragment)”, in the assay with DA rats, the “capability to induce EAE in DA rats” value is “slightly”.
Regarding “MBP62–75: major encephalitogenic peptide in DA rats (WLKQSRSPLPSHAR; UniProt P02688 62-75, looked up, fragment)”, the “immunodominance of encephalitogenic peptide in DA rats” value in the assay with DA rats is listed as “not immunodominant”.
Turning to MDHARHGFLPRH, in assay [1], the “binding of autoAbs” value is recorded as “not detected”.
As for glatiramer acetate [Copaxone], the “IFNγ in spinal cord” value with IFNγ is on record as “significantly down-regulated”. For the same substance, the “serum concentration of autoAbs to full-length MBP” value in [2] is reported as “significant decrease”. The “serum autoAbs to MBP epitope 81–103” value in assay [3] was “down-regulated”. The “serum autoAbs to MBP epitope 146–170” value in [4] is given as “down-regulated”. Besides, in the assay with DA rats with EAE [5] (6 daily s.c. injections from d 7, Wilcoxon test, P < 0.05), the “median maximum disease score vs placebo” value was “significantly differed from the placebo group”. Besides, in the assay with DA rats with EAE [5], the “disease course / therapeutic effect in words” value is recorded as “significantly suppressed protracted EAE” and the “delta: ranking of overall difference in MDS from the placebo group” value was “p1 ≪ p2 mSUV ≈ p3 mSUV < p1 mSUV ≈ Copaxone < p123 mSUV”. Moreover, the “IL-2 in spinal cord” value in the assay on IL-2 was “significantly down-regulated”. In assay [6], the “degree of demyelination, luxol fast blue staining” value was “reduced”. The “BDNF in CNS” value with BDNF is on record as “enhanced production of BDNF”. The “induction of regulatory Th2 cells, cytokines and BDNF” value in assay [7] was “known to stimulate BDNF expression”. Further, in assay [7] (listed as glatiramer acetate), the “induction of regulatory Th2 cells, cytokines and BDNF” value was “induces the population of regulatory Th2 cells to become capable of crossing the BBB and producing anti-inflammatory cytokines IL-4, IL-6, IL-10, and brain-derived neurotrophic factor”.
Consider “p1: immunodominant MBP peptide MBP46–62, as such (without liposomes) (FGEADANQNNGTSSQDT; UniProt P02686 46-62, looked up, fragment)”, for which the “therapeutic effect on EAE” value with DA rats with EAE [8] was “no detectable therapeutic effect”. Also, in the assay on DA rats with EAE [5], the “disease course / therapeutic effect in words” value is listed as “no therapeutic effect; also recorded: no detectable therapeutic activity” and the “delta: ranking of overall difference in MDS from the placebo group” value is listed as “p1 ≪ p2 mSUV ≈ p3 mSUV < p1 mSUV ≈ Copaxone < p123 mSUV”.
